Test system: not listed separately
Test: (§1) Antagonist activity against Voltage-gated sodium channel in Swiss-Webster mouse primary cerebrocortical neurons assessed as inhibition of veratridine-induced sodium influx by SBFI-AM dye based fluorescence assay
Outline: (§2)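 Primary cortical neurons from E17 Swiss-Webster mouse embryos, plated at 1.5 × 10^5 cells/well and used at 7–9 days in vitro. Cells were loaded with 10 μM SBFI-AM plus 0.02% Pluronic F-127 for 1 h at 37 °C in Locke's buffer (pH 7.4), then equilibrated 15 min. Baseline was read for 60 s, then compound and/or veratridine was added. Ex 340/380 nm, em 505 nm, background-corrected 340/380 ratio. IC50 from a three-parameter logistic fit, 4–7 experiments.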
Molecule `C[C@@H]1CCCC(=O)N(C)/C=C/CC[C@H](C)C(=O)O[C@H](C(C)(C)C)C1` has an IC50 of 21 µM.
`C[C@@H]1CCCC(=O)N(C)CCCC[C@@H](C)C(=O)O[C@@H](C(C)(C)C)C1` gave an IC50 of 3 µM.
`C[C@H](CCCC(N)=O)C[C@@H](OC(=O)[C@H](C)CC/C=C/I)C(C)(C)C` gave an IC50 greater than 10 µM.
`C[C@@H]1CCCC(=O)N(C)/C=C/CC[C@H](C)C(=O)O[C@@H](C(C)(C)C)C1` gave an IC50 greater than 10 µM.
In the case of `C[C@H]1CCCC(=O)N(C)/C=C/CC[C@H](C)C(=O)O[C@H](C(C)(C)C)C1`, the IC50 is reported as 4 µM.
In the case of `CNC(=O)CCC[C@@H](C)C[C@@H](OC(=O)[C@@H](C)CCCCO)C(C)(C)C`, the IC50 is reported as greater than 10 µM.
`C[C@H]1CCCC(=O)N(C)/C=C/CC[C@@H](C)C(=O)O[C@H](C(C)(C)C)C1` gave an IC50 greater than 10 µM.
Work on `CNC(=O)CCC[C@@H](C)C[C@@H](OC(=O)[C@H](C)CCCCO)C(C)(C)C` yielded an IC50 greater than 10 µM.
Molecule `C[C@@H]1CCCC(=O)N(C)/C=C/CC[C@@H](C)C(=O)O[C@H](C(C)(C)C)C1` has an IC50 of 19.1 µM.
With `CNC(=O)CCC[C@@H](C)C[C@@H](OC(=O)[C@H](C)CCCC(=O)O)C(C)(C)C` the IC50 was greater than 10 µM.
For `C[C@@H]1CCCC(=O)N(C)CCCC[C@H](C)C(=O)O[C@@H](C(C)(C)C)C1`, the IC50 was 4.5 µM.
`C[C@@H]1CCCC(=O)N(C)/C=C/CC[C@@H](C)C(=O)O[C@@H](C(C)(C)C)C1` showed an IC50 of 2.1 µM.

Species: Mus musculus
Test: as §1
Outline: as §2
In the case of `C[C@H]1CCCC(=O)N(C)/C=C/CC[C@H](C)C(=O)O[C@H](C(C)(C)C)C1`, the inhibition is reported as “Dose-dependent effect”.
In the case of `C[C@@H]1CCCC(=O)N(C)/C=C/CC[C@@H](C)C(=O)O[C@@H](C(C)(C)C)C1`, the inhibition is reported as “Dose-dependent effect”.

From ChEMBL document CHEMBL3352348, “Detailed analysis of (-)-palmyrolide a and some synthetic derivatives as voltage-gated sodium channel antagonists” (J Nat Prod, 2014)
